MEKK2 WT-MEK5 – raises or lowers MEK5 binding to wildtype human MEKK2 PB1 domain; Q9Y2U5; bead flow cytometry, Alexa488-MEK5 binding to MEKK2 WT; actives lie on both sides; binding response (% of control), % at 10 µM; 290,000 tested, 1.1% active; AID 1531; in the data active = binding response below about 67% or above about 130%
MEKK3 PB1 HTS – modulators (inhibitors or enhancers) of MEK5 binding to human MEKK3 PB1 domain; bead-based flow cytometry, Alexa488-MEK5 binding to MEKK3; actives lie on both sides; 0 = blocked by unlabeled MEK5, 100 = vehicle; binding response (% of control), % at 10 µM; Q99759; 290,000 tested, 1.4% active;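 active = binding response more than 3 SD above or below the average of its plate-row segment, actives on both sides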;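 note: Alexa488 bead fluorescence after subtracting the streptavidin-only scavenger bead signal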
Target sequence (Q99759 whole entry, looked up, the tested form may be a part): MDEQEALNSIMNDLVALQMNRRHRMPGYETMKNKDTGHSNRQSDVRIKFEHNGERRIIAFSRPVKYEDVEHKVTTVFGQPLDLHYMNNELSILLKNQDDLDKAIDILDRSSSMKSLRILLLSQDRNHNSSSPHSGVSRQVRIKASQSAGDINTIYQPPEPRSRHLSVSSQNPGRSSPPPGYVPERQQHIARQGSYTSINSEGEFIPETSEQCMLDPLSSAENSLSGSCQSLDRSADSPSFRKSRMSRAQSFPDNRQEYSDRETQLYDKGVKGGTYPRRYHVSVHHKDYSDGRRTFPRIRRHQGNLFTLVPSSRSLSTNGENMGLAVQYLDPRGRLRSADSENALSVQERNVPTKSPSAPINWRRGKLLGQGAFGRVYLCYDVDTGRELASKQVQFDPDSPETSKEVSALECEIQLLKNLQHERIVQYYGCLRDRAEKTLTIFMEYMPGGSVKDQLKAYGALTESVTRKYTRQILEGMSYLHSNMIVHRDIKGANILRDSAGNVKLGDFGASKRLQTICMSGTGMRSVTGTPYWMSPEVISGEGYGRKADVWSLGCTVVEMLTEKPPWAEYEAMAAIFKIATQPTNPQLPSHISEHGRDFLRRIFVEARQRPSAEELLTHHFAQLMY
T cruzi repl – blocks replication of Trypanosoma cruzi | AID 1885 | 300,000 tested, 1.4% active | T. cruzi beta-gal in NIH3T3, luminescence, 90 h | inhibition, % (concentration not given with the values);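 active = mean inhibition across valid replicates above about 55%, limit read from the data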;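 note: signal also drops with host cell toxicity which is not excluded here; higher percent means less beta-gal luminescence so fewer parasites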
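System – NIH/3T3 host cells with β-galactosidase reporter T. cruzi · Doses – single 50 nL compound addition per well in DMSO · Reagent – 5000 T. cruzi trypomastigotes/well · Medium – Low-serum DMEM with 2% FBS · Timing – ≥90 h infection period, 3 h prior cell attachment · Evaluation – parasite load inhibition, % · Technique – GalScreen luminescence, 60 min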
NS3 helicase inh – blocks Hepatitis C virus NS3 helicase unwinding | NS3 helicase DNA unwinding, Cy5 molecular beacon fluorescence | AID 1800 | 290,000 tested, 0.56% active | inhibition, % at 10.9 µM;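 active = inhibition above the mean of all tested compounds plus 3 SD, set per campaign, cut at about 35% in these data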
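Material: hepatitis C virus NS3 helicase domain fragment enzyme; measured by: Cy5 fluorescence, 0 and 60 min reads; control set: DMSO and thioflavine S; incubation: 60 min unwinding reaction at 25 °C after ATP addition; read-out basis: % inhibition from 60/0 min fluorescence ratio, DMSO 0%, thioflavine S 100%; repeats: singlicate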
MEKK2mut PB1 HTS – signal of MEK5 binding to mutant human MEKK2 PB1 domain. bead flow cytometry, Alexa488-MEK5 binding to MEKK2 mutant. percent response, % at 10 µM. 290,000 tested, 0.35% active; in the data active = percent response above about 24%, passing the limit was not always enough
DNA FID counter-1 – displaces DNA intercalator in HCV helicase counter-screen; inhibition, % at 7.9 µM; DNA fluorescent intercalator displacement, fluorescence; 290,000 tested, 0.17% active;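 note: higher means more ethidium bromide displaced from hairpin DNA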
NS3 hel confirm – confirmation of Hepatitis C virus NS3 helicase inhibitors | shares compounds with NS3 helicase inh | NS3 helicase DNA unwinding, Cy5 molecular beacon fluorescence | inhibition, % at 10.9 µM | 1,600 tested, 31% active | AID 1943;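 active = inhibition above the mean of all tested compounds plus 3 SD, cutoff set per campaign, cut at about 36% in these data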
DNA FID counter-2 – intercalator displacement, NS3 helicase counter-screen; shares compounds with NS3 helicase inh; inhibition, % at 7.9 µM; DNA fluorescent intercalator displacement, fluorescence; 1,600 tested, 4% active; AID 1945;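 note: higher means more displacement of ethidium bromide from the DNA hairpin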
Of the large screens only hits and unclear results are named; the others gave an inactive call (follow-up assays come after a bar, where shown). Only some compounds are listed: those with a hit (about 4.1% of all), similar ones and a draw of the others. Cut-off read from the data, not from the text of the source, unless noted: active = inhibition above about 37%; inactive = the rest.

COc1ccc(N2CCN(C(=O)CN(c3ccccc3)S(=O)(=O)c3ccc(OC)cc3)CC2)cc1	NS3 helicase inh 40 | NS3 hel confirm inactive | DNA FID counter-2 inactive
O=C(Nc1ccccc1O)c1cc2cc(Br)ccc2oc1=O	NS3 helicase inh 42.9 | NS3 hel confirm inactive | DNA FID counter-2 inactive
Cc1cc2oc(=O)cc(-c3cc4ccccc4o3)c2cc1O	NS3 helicase inh 39 | NS3 hel confirm inactive | DNA FID counter-2 inactive
CC(C)N(Cc1ccccc1)S(=O)(=O)c1ccc2c(c1)NC(=O)CO2	none
O=C(O)c1cc(-c2ccco2)nn1-c1ccc(Cl)cc1	NS3 helicase inh 44.0 | NS3 hel confirm 83.2 | DNA FID counter-2 inactive
CN(C)c1ccc(P(=O)(Nc2ccc([N+](=O)[O-])cc2)N2CCOCC2)c(NC(=O)c2cccs2)c1 (stereo not drawn)	none
O=C(CCCCCN1C(=O)c2ccccc2C1=O)Nc1ccccc1F	none
Cc1c(C(=O)N(Cc2ccccc2)C(C)C)cnn1-c1ccccc1	none
CC(C)CSC1=NSC2=NC(=O)/C(=C\c3ccccc3)C(=N)N12	NS3 helicase inh 43.4 | NS3 hel confirm 68.5 | DNA FID counter-2 inactive
Nc1nc(-c2cc(O)ccc2[N+](=O)[O-])cc(-c2ccccc2)c1[N+](=O)[O-]	NS3 helicase inh 96 | NS3 hel confirm inactive | DNA FID counter-2 45
CCn1cc(S(=O)(=O)Nc2cc(F)ccc2C)cn1	NS3 helicase inh 58.7 | NS3 hel confirm inactive | DNA FID counter-2 inactive
O=C(O)/C=C/C(=O)Nc1cccc2cccnc12	none
Cc1nc(Nc2ccc(S(N)(=O)=O)cc2)oc1C	NS3 helicase inh 81 | NS3 hel confirm inactive | DNA FID counter-2 inactive
Cc1c(C(=O)OCC(C)C)[nH]c2c1C(=O)CC(c1ccco1)C2 (stereo not drawn)	NS3 helicase inh 37 | NS3 hel confirm inactive | DNA FID counter-2 inactive
COc1ccc(OC)c(NC(=O)Nc2nnc(N3CCCCC3C)s2)c1 (stereo not drawn)	NS3 helicase inh 39 | NS3 hel confirm inactive | DNA FID counter-2 inactive
Cn1c(=O)n(CC(=O)Nc2ccccc2)c2ccccc21	none
CCOC(=O)N/N=C(\c1ccccc1)C(O)c1ccccc1 (stereo not drawn)	none
COc1ccccc1NS(=O)(=O)c1cccc(-n2c(O)c(C=Nc3ccccc3C(=O)O)c3ccccc3c2=O)c1	none
CSc1nc(Cl)cc(N2CCOCC2)n1	none
Cn1c(SCC(=O)c2ccc(-c3ccccc3)cc2)nnc1-c1ccco1	NS3 helicase inh 68 | NS3 hel confirm inactive | DNA FID counter-2 inactive
COC(=O)c1ccc(COc2ccc(Cl)cc2)o1	none
O=C(CSc1ccccc1)N(c1ccc(Br)cc1)c1nccs1	none
CN(CC1CCOCC1)C(=O)CC1C(=O)NCCN1C/C=C/c1ccccc1 (stereo not drawn)	none
CCOC(=O)c1sc(N2C(=O)C(O)=C(C(=O)c3ccco3)C2c2ccc([N+](=O)[O-])cc2)nc1C (stereo not drawn)	NS3 helicase inh 37 | NS3 hel confirm 106 | DNA FID counter-2 inactive
Cc1ccccc1CN1CCc2c(OCC(=O)N3CCCc4ccccc43)cccc2C1=O	NS3 helicase inh 75.2 | NS3 hel confirm inactive | DNA FID counter-2 inactive
COC(=O)c1nnn(-c2nonc2N)c1CSc1nnc(N)s1	none
